Calls of active or inactive are those of the source. The rule behind the calls is not given here.
What was measured:
[1] = biological target: T1, Peroxisome proliferator-activated receptor alpha (Homo sapiens) (UniProt Q07869); test: Agonist activity at recombinant human PPARalpha LBD (168 to 468 residues) expressed in African green monkey COS-1 cells at 25 to 50 uM incubated for 18 hrs by luciferase reporter gene assay; format: cell-based; conditions: filed as agonist, dose 25-50 µM
T1 sequence (whole entry): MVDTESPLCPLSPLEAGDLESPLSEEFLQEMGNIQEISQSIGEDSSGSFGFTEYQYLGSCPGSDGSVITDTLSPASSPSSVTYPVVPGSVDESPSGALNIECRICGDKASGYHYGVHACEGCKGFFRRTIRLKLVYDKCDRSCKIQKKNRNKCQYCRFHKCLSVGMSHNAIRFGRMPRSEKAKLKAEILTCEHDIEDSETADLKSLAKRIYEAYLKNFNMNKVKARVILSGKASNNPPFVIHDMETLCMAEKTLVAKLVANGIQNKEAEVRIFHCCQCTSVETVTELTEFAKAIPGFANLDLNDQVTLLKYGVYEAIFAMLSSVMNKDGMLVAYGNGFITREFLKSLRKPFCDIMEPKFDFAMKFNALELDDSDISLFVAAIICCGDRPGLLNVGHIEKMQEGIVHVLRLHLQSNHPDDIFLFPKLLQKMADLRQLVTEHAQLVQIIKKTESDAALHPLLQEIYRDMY
How it was run: (§1)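 Transient Gal4 one-hybrid assay in COS-1 cells (7×10^4 per well), transfected 24 h after seeding. Plasmids were Gal4-DBD fused to the human nuclear receptor LBD, a 5×UAS-SV40 luciferase reporter and pRL-CMV Renilla control. Ligand in DMSO (final 0.1%) was added 5 h post-transfection. Dual-luciferase activity was read after 18 h, expressed as RLU, from three biological replicates in quadruplicate.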

[2] = biological target: T2, Oxysterols receptor LXR-alpha (Homo sapiens) (UniProt Q13133); test: Agonist activity at recombinant human LXRalpha LBD (164 to 447 residues) expressed in African green monkey COS-1 cells at 25 to 50 uM incubated for 18 hrs by luciferase reporter gene assay; format: cell-based; conditions: dose 25-50 µM; how it was run: as §1
T2 sequence (whole entry): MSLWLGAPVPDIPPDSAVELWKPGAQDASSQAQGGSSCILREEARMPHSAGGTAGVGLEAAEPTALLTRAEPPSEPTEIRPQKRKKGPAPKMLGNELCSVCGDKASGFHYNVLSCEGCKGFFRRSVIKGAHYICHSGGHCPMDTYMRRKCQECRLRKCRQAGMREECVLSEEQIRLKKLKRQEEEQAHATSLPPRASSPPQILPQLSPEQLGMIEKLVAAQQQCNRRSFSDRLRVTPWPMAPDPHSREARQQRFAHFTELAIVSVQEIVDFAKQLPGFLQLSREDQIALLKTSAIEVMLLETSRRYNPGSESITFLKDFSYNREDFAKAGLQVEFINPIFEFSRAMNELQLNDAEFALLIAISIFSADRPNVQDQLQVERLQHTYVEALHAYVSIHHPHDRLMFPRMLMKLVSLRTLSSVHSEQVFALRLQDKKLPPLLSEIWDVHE

COS-1 [3] = test: Agonist activity at recombinant full length human PPARalpha/gamma/RXRalpha expressed in African green monkey COS-1 cells assessed as induction of PLIN1 driven luciferase reporter activity at 25 uM incubated for 18 hrs by dual luciferase reporter gene assay; format: cell-based; conditions: filed as agonist
How it was run: (§2)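 COS-1 cells were kept in DMEM/10% FBS at 37 °C, 5% CO2, and seeded at 7×10^4 per well. After 24 h they were lipofected with full-length PPAR and RXR expression plasmids, a PLIN1- or CPT1A-driven luciferase reporter and pRL-CMV Renilla control. Compound in DMSO (final 0.1%) was added 5 h later. After 18 h, cells were lysed for Dual-Luciferase readout. Three biological replicates were run in quadruplicate.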

SGBS [4] = test: Effect on diabetic complication pathway in 8 day differentiated human SGBS cells assessed as downregulation of AGE-RAGE signalling genes at 25 uM incubated for 8 days by Illumina sequencing method; format: functional, cell-based
How it was run: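 SGBS cells were differentiated 4 days in Quickdiff supplemented with compound:BSA or rosiglitazone, then 4 days in 3FC. Total RNA was extracted, and strand-specific TruSeq libraries were sequenced on NextSeq 500 (2×75 bp paired-end). Reads were aligned to hg19 with Tophat/Bowtie and counted as RPKM by Cufflinks. Values are log2 fold over day 0 cells, grouped into KEGG gene sets (n = 2-4).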

COS-1 [5] = test: Agonist activity at recombinant full length human PPARalpha/gamma/RXRalpha expressed in African green monkey COS-1 cells assessed as induction of CPT1A driven luciferase reporter activity at 25 uM incubated for 18 hrs by dual luciferase reporter gene assay; format: cell-based; conditions: filed as agonist; how it was run: as §2
[6] = biological target: T3, Peroxisome proliferator-activated receptor alpha (Homo sapiens, UniProt Q07869); test: Agonist activity at recombinant human PPARalpha LBD (168 to 468 residues) expressed in African green monkey COS-1 cells incubated for 18 hrs by luciferase reporter gene assay; format: cell-based; how it was run: as §1
T3 sequence (Q07869 whole entry): T1 sequence (whole entry)

SGBS [7] = test: Induction of adipogenesis in 8 day differentiated human SGBS cells assessed as upregulation of steroid biosynthesis genes at 25 uM incubated for 8 days by Illumina sequencing method; format: functional, cell-based
How it was run: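 SGBS cells were differentiated for 8 days: Quickdiff for days 0-4 with 2 µM rosiglitazone or 25 µM oxo-fatty acid:BSA, then 3FC. Total RNA was extracted (RIN 9.80-10.00) and strand-specific TruSeq libraries were sequenced on NextSeq 500 (2×75 bp paired-end). Reads were aligned to hg19 and quantified as RPKM. Data were expressed as log2 fold over day-0 cells (n = 2-4) and grouped into KEGG gene sets.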

SGBS [8] = test: Induction of adipogenesis in 8 day differentiated human SGBS cells assessed as increase in UCP1 mRNA expression at 25 uM measured over 12 days by qRT-PCR analysis; format: functional, cell-based; conditions: time 12.0 day
How it was run: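 SGBS preadipocytes (passage P6-P8) were grown to confluence (day 0), then differentiated 4 days in Quickdiff (3FC with 25 nM dexamethasone, 0.5 mM IBMX) supplemented with 25 µM oxo-fatty acid (as BSA complex), then in 3FC medium with medium renewed every fourth day. Cells were harvested on days 0, 4, 8 and 12. mRNA was measured by SYBR green qPCR. Data are mean ± SEM from at least 3 biological replicates run in duplicate.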

[9] = biological target: T1, Peroxisome proliferator-activated receptor alpha (Homo sapiens); test: Agonist activity at human PPARalpha in 8 day differentiated human SGBS cells assessed as increase in ANGPTL4 gene expression at 25 uM incubated for 24 hrs by SYBR-green based qPCR analysis; format: cell-based; conditions: filed as agonist
How it was run: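 SGBS preadipocytes were seeded at passage P6-P8 and grown to confluence. They were differentiated for 4 days in Quickdiff (3FC plus dexamethasone, IBMX and rosiglitazone), then kept in 3FC with medium renewed every fourth day. On day 8, cells were stimulated for 24 h in 3FC with compound:BSA or rosiglitazone. SYBR-green qPCR used gene-specific primers. Data are mean ± SEM of three biological replicates in duplicate.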

[10] = biological target: T1, Peroxisome proliferator-activated receptor alpha (Homo sapiens); test: Agonist activity at human PPARalpha in human HuH-7 cells assessed as increase in PLIN1 gene expression at 50 uM incubated for 24 hrs by SYBR-green based qPCR analysis; format: cell-based; conditions: filed as agonist
How it was run: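 Cells were seeded at 2×10^5 per well and treated 24 h later with compound in DMSO (final 0.1%). The next day, cells were washed and scraped into RLT buffer. RNA was isolated, and target gene mRNA was quantified by SYBR-green qPCR with specific primers.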

| Activity [1] | Activity [2] | EC50 [6] [µM] | Activity [9] | Activity [10] | Structure (SMILES) | Activity (COS-1 [3]) | Activity (SGBS [4]) | Activity (COS-1 [5]) | Activity (SGBS [7]) | Activity (SGBS [8]) |
| --- | --- | --- | --- | --- | --- | --- | --- | --- | --- | --- |
| Active | inactive | 20 | – | – | CCCCCCCC(=O)/C=C/CCCCCC(=O)O | Active | Active | Active | Active | Active |
| Active | inactive | 26 | Active | Active | CCCCC/C=C/C(=O)CCCCCCCC(=O)O | – | Active | Active | Active | Active |
